Measured values: ChEMBL document CHEMBL3734668, “Evaluation of small molecule SecA inhibitors against methicillin-resistant Staphylococcus aureus” (Bioorg Med Chem, 2015)
pIC50: −log10 of the molar value. ≈ marks a conversion by molar mass, not a printed value. Blank lines part the entries; values can stand above or below the molecule they belong to. Calls of active or inactive are those of the source. The rule behind the calls is not given here.

Assays:
[1] = molecular target: T1, Protein translocase subunit SecA 1 (Staphylococcus aureus (strain NCTC 8325), UniProt O06446); assay: Inhibition of Staphylococcus aureus ATCC 35556 SecA1 expressed in Escherichia coli BL21-gammaDE3 assessed as reduction in intrinsic ATPase activity incubated for 3 hrs measured by malachite green colorimetric method
T1 sequence (O06446 whole entry): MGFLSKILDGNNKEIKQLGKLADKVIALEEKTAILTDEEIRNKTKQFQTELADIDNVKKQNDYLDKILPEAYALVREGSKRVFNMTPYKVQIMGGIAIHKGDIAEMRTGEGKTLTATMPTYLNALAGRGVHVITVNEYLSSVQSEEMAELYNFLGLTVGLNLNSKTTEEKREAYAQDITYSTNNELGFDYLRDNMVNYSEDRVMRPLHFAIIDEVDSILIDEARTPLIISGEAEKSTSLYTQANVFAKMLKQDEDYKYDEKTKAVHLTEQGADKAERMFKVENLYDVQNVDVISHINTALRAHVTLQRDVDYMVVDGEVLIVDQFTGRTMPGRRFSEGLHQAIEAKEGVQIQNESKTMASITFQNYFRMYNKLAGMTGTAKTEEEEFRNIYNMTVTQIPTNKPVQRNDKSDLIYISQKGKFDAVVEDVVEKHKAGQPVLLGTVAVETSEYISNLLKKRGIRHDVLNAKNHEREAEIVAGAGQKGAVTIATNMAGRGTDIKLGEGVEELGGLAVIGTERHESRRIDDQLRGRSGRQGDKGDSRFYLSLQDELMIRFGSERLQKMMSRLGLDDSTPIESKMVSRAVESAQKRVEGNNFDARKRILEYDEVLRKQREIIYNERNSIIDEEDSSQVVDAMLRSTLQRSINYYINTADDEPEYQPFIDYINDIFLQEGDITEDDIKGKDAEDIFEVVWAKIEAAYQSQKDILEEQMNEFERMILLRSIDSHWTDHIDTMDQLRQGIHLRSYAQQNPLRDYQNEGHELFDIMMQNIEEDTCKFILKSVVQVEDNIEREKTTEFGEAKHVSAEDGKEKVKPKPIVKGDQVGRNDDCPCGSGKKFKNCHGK

[2] = test system: Staphylococcus aureus; assay: Bacteriostatic activity against Staphylococcus aureus ATCC 6538 after 24 hrs; type: functional; details: ATCC 6538, 24 h
[3] = test system: Staphylococcus aureus; assay: Bacteriostatic activity against Staphylococcus aureus Mu3 after 24 hrs; type: functional; details: Mu3, 24 h
Summary of the method: (§1)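 Broth microdilution MIC per CLSI guidance in LB, 37 °C, shaking 250 rpm, 24 hr; run in triplicate in three separate experiments. MIC taken as lowest inhibitor concentration with no growth. Compounds from DMSO stocks; untreated controls carry equal DMSO.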

[4] = molecular target: T2, Protein translocase subunit SecA 2 (Staphylococcus aureus (strain NCTC 8325), UniProt Q2FUW6); assay: Inhibition of Staphylococcus aureus ATCC 35556 SecA2 expressed in Escherichia coli BL21-gammaDE3 assessed as reduction in intrinsic ATPase activity incubated for 3 hrs measured by malachite green colorimetric method
T2 sequence (Q2FUW6 whole entry): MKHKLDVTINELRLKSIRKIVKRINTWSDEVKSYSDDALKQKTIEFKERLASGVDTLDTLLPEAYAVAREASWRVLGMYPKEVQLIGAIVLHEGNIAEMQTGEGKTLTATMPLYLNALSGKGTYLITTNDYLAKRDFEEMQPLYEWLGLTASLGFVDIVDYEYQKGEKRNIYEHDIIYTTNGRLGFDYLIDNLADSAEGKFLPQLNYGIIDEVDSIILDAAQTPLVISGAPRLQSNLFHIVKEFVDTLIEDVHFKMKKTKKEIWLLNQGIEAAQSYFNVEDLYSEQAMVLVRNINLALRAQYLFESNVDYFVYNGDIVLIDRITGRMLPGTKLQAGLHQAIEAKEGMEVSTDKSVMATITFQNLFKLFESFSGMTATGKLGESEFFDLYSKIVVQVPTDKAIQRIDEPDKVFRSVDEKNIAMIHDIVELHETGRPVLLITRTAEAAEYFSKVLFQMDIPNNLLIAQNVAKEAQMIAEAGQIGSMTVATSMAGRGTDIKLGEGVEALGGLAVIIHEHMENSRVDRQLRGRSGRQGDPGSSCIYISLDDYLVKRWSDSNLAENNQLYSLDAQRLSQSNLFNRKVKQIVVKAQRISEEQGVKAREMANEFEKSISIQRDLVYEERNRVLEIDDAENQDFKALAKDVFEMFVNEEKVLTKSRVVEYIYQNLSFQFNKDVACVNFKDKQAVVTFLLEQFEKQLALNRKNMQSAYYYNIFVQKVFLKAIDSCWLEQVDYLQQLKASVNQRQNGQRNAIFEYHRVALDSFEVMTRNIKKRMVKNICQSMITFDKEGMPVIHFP

[5] = test system: Staphylococcus aureus; assay: Bacteriostatic activity against Staphylococcus aureus Mu50 after 24 hrs; type: functional; details: Mu50, 24 h
Summary of the method: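 Broth microdilution per CLSI guidelines in LB. Inhibitor added to dilute early-log culture (OD600 ≈ 0.05), 37 °C, 250 rpm, 24 hrs. Run in triplicate in three separate experiments. MIC read as the lowest concentration with no growth.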

[6] = test system: Staphylococcus aureus; assay: Bacteriostatic activity against Staphylococcus aureus N315 after 24 hrs; type: functional; details: N315, 24 h; summary of the method: as §1
[7] = molecular target: T1, Protein translocase subunit SecA 1; assay: Inhibition of Staphylococcus aureus ATCC 35556 SecA1 liposomal ion channel activity in Xenopus laevis oocytes incubated for 3 hrs measured by recording ion current for 1 min; type: cell-based
Summary of the method: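 Xenopus laevis oocytes injected at animal pole with 50 nl containing 120 ng liposomes, 120 ng SaSecA1, 14 ng proOmpA, 2 mM ATP, 1 mM Mg(OAc)2 plus varying inhibitor. Incubated 3 hr at 23 °C, then ion current recorded continuously 1 min.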

[8] = test system: Staphylococcus aureus; assay: Bacteriostatic activity against Staphylococcus aureus Newman after 24 hrs; type: functional; summary of the method: as §1
[9] = test system: Staphylococcus aureus; assay: Bacteriostatic activity against Staphylococcus aureus K2068 overexpressing MepA; type: functional; summary of the method: as §1
[10] = test system: Staphylococcus aureus; assay: Bacteriostatic activity against wild type Staphylococcus aureus 8325-4; type: functional; summary of the method: as §1
[11] = test system: Staphylococcus aureus; assay: Bacteriostatic activity against MepA deficient Staphylococcus aureus K2908; type: functional; summary of the method: as §1
[12] = test system: Staphylococcus aureus; assay: Bacteriostatic activity against Staphylococcus aureus K2361 overexpressing NorA; type: functional; summary of the method: as §1
[13] = test system: Staphylococcus aureus; assay: Bacteriostatic activity against NorA deficient Staphylococcus aureus K1758; type: functional; summary of the method: as §1
[14] = molecular target: T3, Protein translocase subunit SecA 1 (Staphylococcus aureus (strain NCTC 8325)) (UniProt O06446); assay: Binding affinity to SecA1 in Staphylococcus aureus ATCC 6538 whole cell lysate incubated for 1 hr by Streptavidin-based pull down assay
T3 sequence (whole entry): T1 sequence (O06446 whole entry)
Summary of the method: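 Lysate precleared on streptavidin magnetic beads (4 °C, 1 hr), then rolled ±400 μM biotinylated probe at 4 °C, 1 hr. Beads washed three times, boiled in SDS buffer; SaSecA1 detected by Western blot using cross-reacting EcSecA antibody.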

[15] = Inhibition of Escherichia coli SecA N68 mutant ATPase activity

SMILES: Oc1ccc2c(c1)Oc1cc(O)ccc1C2C1CCCC1
- pIC50 [1]: 4.46
- MIC [2]: 11 µg/mL (≈ 39 µM)
- MIC [3]: 14 µg/mL (≈ 49.6 µM)
- pIC50 [4]: 4.52
- MIC [5]: 14 µg/mL (≈ 49.6 µM)
- MIC [6]: 14 µg/mL (≈ 49.6 µM)
- pIC50 [7]: 5.70
- MIC [8]: 7 µg/mL (≈ 24.8 µM)

SMILES: CCn1cc(C(=O)O)c(=O)c2cc(F)c(N3CCNCC3)cc21 [NORFLOXACIN]
- MIC [5]: 250 µg/mL (≈ 783 µM)

SMILES: O=C([O-])c1c(Cl)c(Cl)c(Cl)c(Cl)c1-c1c2cc(I)c(=O)c(I)c-2oc2c(I)c([O-])c(I)cc12.[Na+].[Na+] [ROSE BENGAL SODIUM]
- MIC [9]: 15 µg/mL
- MIC [10]: 13 µg/mL
- MIC [11]: 11 µg/mL
- MIC [3]: 59 µg/mL
- pIC50 [4]: 5.70
- MIC [6]: 21 µg/mL
- MIC [12]: 35 µg/mL
- MIC [13]: 22 µg/mL
- MIC [8]: 51 µg/mL

SMILES: CN[C@@H](CC(C)C)C(=O)N[C@H]1C(=O)N[C@@H](CC(N)=O)C(=O)N[C@H]2C(=O)N[C@H]3C(=O)N[C@H](C(=O)N[C@@H](C(=O)O)c4cc(O)cc(O)c4-c4cc3ccc4O)[C@H](O)c3ccc(c(Cl)c3)Oc3cc2cc(c3O[C@H]2O[C@@H](CO)[C@H](O)[C@@H](O)[C@@H]2O[C@@H]2C[C@@](C)(N)[C@@H](O)[C@@H](C)O2)Oc2ccc(cc2Cl)[C@H]1O
- MIC [5]: 8 µg/mL (≈ 5.52 µM)

SMILES: O=C(CCCC[C@@H]1SC[C@@H]2NC(=O)N[C@@H]21)NCCCCCCC1c2ccc(O)cc2Oc2cc(O)ccc21
- Activity [14]: Active
- pIC50 [15]: 4.05

Next, values leading:

- MIC [5]: 1000 µg/mL (≈ 2060 µM)
SMILES: NC[C@H]1O[C@H](O[C@H]2[C@H](O)[C@@H](O[C@H]3O[C@H](CO)[C@@H](O)[C@H](N)[C@H]3O)[C@H](N)C[C@@H]2N)[C@H](O)[C@@H](O)[C@@H]1O [KANAMYCIN]

- MIC [5]: > 1000 µg/mL
SMILES: CO[C@H]1/C=C/O[C@@]2(C)Oc3c(C)c(O)c4c(O)c(c(/C=N/N5CCN(C)CC5)c(O)c4c3C2=O)NC(=O)/C(C)=C\C=C\[C@H](C)[C@H](O)[C@@H](C)[C@@H](O)[C@@H](C)[C@H](OC(C)=O)[C@@H]1C [RIFAMPIN]

- MIC [5]: 63 µg/mL (≈ 142 µM)
SMILES: CN(C)[C@@H]1C(O)=C(C(N)=O)C(=O)[C@@]2(O)C(O)=C3C(=O)c4c(O)cccc4[C@@](C)(O)[C@H]3C[C@@H]12 [TETRACYCLINE]

- MIC [5]: 1000 µg/mL (≈ 2860 µM)
SMILES: CC1(C)S[C@@H]2[C@H](NC(=O)[C@H](N)c3ccccc3)C(=O)N2[C@H]1C(=O)O [AMPICILLIN]

- MIC [5]: > 1250 µg/mL
SMILES: CC[C@H]1OC(=O)[C@H](C)[C@@H](O[C@H]2C[C@@](C)(OC)[C@@H](O)[C@H](C)O2)[C@H](C)[C@@H](O[C@@H]2O[C@H](C)C[C@H](N(C)C)[C@H]2O)[C@](C)(O)C[C@@H](C)C(=O)[C@H](C)[C@@H](O)[C@]1(C)O [ERYTHROMYCIN]
